Measurements: ChEMBL document CHEMBL1155278, “3,4-Diaryl-isoxazoles and -imidazoles as potent dual inhibitors of p38alpha mitogen activated protein kinase and casein kinase 1delta” (J Med Chem, 2009)

Experiments:
[1] = target: Ribosomal protein S6 kinase beta-1 (Homo sapiens) (UniProt P23443); test: Inhibition of S6K1 assessed as residual activity at 10 uM by Cherenkov counting relative to control in presence of 20 uM ATP
Method in brief: (§1)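 Single-concentration profiling at 10 μM in a 78-kinase panel. Kinase activity is expressed as a percentage of control assays run without compound.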

[2] = target: Casein kinase I isoform delta (Homo sapiens, UniProt P48730); test: Inhibition of CK1delta at 10 uM by Cherenkov counting in presence of 20 uM ATP
Chain of Casein kinase I isoform delta (P48730 whole entry, looked up, canonical isoform): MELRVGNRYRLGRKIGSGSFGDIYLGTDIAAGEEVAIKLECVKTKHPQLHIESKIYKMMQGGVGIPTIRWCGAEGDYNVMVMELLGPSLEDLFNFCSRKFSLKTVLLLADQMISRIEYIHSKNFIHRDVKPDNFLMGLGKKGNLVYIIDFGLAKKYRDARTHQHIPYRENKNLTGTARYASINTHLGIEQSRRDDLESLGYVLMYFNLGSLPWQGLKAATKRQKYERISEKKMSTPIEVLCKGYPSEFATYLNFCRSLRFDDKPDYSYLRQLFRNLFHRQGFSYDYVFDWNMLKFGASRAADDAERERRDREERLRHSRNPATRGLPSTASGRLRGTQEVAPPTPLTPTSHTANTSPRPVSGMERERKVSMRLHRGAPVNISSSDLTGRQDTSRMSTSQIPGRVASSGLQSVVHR

[3] = target: Serine/threonine-protein kinase Nek7 (Homo sapiens) (UniProt Q8TDX7); test: Inhibition of NEK7 assessed as residual activity at 10 uM by Cherenkov counting relative to control
Chain of Serine/threonine-protein kinase Nek7 (Homo sapiens) (Q8TDX7 whole entry, looked up): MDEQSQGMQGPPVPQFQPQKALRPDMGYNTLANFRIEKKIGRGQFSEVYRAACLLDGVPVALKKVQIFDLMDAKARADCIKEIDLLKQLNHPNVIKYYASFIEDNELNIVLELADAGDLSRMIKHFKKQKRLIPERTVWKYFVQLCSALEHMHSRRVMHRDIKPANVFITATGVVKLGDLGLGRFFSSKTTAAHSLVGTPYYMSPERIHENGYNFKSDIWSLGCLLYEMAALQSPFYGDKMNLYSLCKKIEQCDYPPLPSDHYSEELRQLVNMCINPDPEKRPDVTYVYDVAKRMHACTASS

[4] = target: Dual specificity tyrosine-phosphorylation-regulated kinase 1A (Homo sapiens) (UniProt Q13627); test: Inhibition of DYRK1A assessed as residual activity at 10 uM by Cherenkov counting relative to control in presence of 50 uM ATP
Method in brief: (§2)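 Single-point profiling at 10 µM in a panel of 78 protein kinases. Kinase activity is expressed as a percentage relative to control assays without compound.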

[5] = target: RAC-alpha serine/threonine-protein kinase (Homo sapiens) (UniProt P31749); test: Inhibition of PKBalpha assessed as residual activity at 10 uM by Cherenkov counting relative to control in presence of 5 uM ATP; method in brief: as §1
Chain of RAC-alpha serine/threonine-protein kinase (Homo sapiens) (P31749 whole entry): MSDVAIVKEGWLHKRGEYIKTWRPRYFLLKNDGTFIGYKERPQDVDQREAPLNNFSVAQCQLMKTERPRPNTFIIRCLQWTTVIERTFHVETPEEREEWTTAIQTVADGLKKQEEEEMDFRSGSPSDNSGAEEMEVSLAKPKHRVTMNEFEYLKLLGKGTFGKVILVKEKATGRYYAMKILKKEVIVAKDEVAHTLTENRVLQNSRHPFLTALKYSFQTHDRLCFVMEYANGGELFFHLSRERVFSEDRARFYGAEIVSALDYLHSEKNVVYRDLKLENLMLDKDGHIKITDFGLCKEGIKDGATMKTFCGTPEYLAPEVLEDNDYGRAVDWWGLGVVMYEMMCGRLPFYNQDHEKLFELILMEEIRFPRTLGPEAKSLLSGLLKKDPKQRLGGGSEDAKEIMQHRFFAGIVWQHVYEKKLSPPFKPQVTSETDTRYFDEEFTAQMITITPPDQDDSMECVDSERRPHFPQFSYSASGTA

[6] = target: Aurora kinase B (Homo sapiens) (UniProt Q96GD4); test: Inhibition of Aurora B assessed as residual activity at 10 uM by Cherenkov counting relative to control in presence of 20 uM ATP; method in brief: as §2
Chain of Aurora kinase B (Homo sapiens) (Q96GD4 whole entry): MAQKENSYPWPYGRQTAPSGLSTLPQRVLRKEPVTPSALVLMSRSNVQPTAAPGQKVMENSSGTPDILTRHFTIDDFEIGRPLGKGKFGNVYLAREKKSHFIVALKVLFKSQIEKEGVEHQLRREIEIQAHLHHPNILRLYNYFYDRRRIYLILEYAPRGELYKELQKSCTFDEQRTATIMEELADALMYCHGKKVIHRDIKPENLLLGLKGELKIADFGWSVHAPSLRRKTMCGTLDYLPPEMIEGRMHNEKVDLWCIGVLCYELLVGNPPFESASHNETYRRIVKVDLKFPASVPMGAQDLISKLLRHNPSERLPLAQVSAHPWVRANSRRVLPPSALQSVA

[7] = Inhibition of CK2 assessed as residual activity at 10 uM by Cherenkov counting relative to control in presence of 5 uM ATP; method in brief: as §2
[8] = target: Tyrosine-protein kinase Yes (Homo sapiens) (UniProt P07947); test: Inhibition of YES1 assessed as residual activity at 10 uM by Cherenkov counting relative to control in presence of 20 uM ATP; method in brief: as §1
Chain of Tyrosine-protein kinase Yes (Homo sapiens) (P07947 2-543 limits assumed): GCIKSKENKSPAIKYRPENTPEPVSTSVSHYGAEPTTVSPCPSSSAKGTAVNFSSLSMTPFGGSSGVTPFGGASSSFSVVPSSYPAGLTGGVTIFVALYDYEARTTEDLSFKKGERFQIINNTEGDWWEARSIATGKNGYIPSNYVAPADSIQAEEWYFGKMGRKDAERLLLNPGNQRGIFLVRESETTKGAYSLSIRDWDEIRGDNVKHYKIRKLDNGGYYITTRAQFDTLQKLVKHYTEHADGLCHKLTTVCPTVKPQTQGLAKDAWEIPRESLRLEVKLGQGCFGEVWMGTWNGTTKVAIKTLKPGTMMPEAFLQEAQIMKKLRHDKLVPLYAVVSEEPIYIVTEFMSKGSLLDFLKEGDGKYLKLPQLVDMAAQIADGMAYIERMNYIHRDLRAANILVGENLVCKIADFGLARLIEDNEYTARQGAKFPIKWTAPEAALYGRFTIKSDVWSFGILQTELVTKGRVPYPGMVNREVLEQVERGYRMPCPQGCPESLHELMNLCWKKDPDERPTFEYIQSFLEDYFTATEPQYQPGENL

[9] = target: Ribosomal protein S6 kinase alpha-5 (Homo sapiens) (UniProt O75582); test: Inhibition of MSK1 assessed as residual activity at 10 uM by Cherenkov counting relative to control in presence of 20 uM ATP
Chain of Ribosomal protein S6 kinase alpha-5 (Homo sapiens) (O75582 whole entry, looked up): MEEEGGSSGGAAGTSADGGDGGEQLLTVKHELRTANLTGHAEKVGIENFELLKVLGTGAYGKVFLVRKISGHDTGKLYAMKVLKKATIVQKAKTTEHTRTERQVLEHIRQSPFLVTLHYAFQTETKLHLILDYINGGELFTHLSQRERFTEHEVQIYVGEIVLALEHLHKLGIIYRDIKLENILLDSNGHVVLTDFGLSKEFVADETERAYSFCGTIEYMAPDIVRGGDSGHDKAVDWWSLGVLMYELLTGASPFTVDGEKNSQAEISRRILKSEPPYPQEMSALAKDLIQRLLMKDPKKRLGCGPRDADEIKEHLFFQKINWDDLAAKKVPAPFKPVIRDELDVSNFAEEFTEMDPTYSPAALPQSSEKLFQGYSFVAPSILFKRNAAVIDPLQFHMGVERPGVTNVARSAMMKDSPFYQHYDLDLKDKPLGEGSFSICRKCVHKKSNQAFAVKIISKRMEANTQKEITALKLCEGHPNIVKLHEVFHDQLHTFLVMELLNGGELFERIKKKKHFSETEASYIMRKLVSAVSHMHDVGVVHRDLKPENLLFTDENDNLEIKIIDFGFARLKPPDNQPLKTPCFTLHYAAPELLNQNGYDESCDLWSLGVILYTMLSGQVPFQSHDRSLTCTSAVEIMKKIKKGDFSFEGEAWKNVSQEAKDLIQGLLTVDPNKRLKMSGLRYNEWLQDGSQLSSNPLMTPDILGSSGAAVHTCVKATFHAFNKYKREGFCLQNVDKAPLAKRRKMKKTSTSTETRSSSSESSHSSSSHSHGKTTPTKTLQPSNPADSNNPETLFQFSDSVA

[10] = target: MAP kinase-interacting serine/threonine-protein kinase 2 (Homo sapiens) (UniProt Q9HBH9); test: Inhibition of MNK2 assessed as residual activity at 10 uM by Cherenkov counting relative to control in presence of 50 uM ATP
Chain of MAP kinase-interacting serine/threonine-protein kinase 2 (Homo sapiens) (Q9HBH9 whole entry, looked up): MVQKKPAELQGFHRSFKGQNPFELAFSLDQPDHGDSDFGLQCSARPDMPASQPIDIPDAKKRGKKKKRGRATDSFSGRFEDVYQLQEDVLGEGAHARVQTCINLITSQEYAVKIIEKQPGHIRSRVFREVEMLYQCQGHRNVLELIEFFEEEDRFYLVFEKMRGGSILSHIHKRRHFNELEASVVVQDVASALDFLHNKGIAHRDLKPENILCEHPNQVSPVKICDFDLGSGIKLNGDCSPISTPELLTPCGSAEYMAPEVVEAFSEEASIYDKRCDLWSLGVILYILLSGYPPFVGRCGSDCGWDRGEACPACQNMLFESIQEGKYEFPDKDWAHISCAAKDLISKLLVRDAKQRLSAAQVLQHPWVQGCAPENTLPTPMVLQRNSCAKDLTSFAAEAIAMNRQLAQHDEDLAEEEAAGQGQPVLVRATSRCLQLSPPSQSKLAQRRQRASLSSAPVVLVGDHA

[11] = target: T1, Serine/threonine-protein kinase TBK1 (Homo sapiens) (UniProt Q9UHD2); test: Inhibition of TBK1 assessed as residual activity at 10 uM by Cherenkov counting relative to control in presence of 50 uM ATP; method in brief: as §1
T1 sequence (whole entry): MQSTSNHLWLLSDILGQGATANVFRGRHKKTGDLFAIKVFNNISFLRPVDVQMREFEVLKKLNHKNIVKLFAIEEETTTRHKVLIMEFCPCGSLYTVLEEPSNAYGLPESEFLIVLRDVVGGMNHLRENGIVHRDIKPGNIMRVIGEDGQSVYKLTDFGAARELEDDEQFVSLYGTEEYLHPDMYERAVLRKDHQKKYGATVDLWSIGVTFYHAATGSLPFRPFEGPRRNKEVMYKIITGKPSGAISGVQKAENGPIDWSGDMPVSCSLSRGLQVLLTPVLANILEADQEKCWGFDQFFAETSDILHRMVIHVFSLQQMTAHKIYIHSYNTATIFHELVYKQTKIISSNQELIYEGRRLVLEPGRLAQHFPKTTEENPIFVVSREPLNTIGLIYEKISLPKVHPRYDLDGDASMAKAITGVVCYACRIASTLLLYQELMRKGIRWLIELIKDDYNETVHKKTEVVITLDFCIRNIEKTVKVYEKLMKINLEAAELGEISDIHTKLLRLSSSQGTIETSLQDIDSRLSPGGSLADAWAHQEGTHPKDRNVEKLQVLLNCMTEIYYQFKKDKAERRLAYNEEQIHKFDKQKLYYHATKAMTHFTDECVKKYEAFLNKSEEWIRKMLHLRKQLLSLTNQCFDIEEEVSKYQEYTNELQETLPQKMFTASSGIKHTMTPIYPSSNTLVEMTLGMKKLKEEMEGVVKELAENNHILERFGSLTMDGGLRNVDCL

[12] = target: T2, Dual specificity tyrosine-phosphorylation-regulated kinase 2 (Homo sapiens) (UniProt Q92630); test: Inhibition of DYRK2 assessed as residual activity at 0.1 uM by Cherenkov counting relative to control in presence of 50 uM ATP
T2 sequence (whole entry): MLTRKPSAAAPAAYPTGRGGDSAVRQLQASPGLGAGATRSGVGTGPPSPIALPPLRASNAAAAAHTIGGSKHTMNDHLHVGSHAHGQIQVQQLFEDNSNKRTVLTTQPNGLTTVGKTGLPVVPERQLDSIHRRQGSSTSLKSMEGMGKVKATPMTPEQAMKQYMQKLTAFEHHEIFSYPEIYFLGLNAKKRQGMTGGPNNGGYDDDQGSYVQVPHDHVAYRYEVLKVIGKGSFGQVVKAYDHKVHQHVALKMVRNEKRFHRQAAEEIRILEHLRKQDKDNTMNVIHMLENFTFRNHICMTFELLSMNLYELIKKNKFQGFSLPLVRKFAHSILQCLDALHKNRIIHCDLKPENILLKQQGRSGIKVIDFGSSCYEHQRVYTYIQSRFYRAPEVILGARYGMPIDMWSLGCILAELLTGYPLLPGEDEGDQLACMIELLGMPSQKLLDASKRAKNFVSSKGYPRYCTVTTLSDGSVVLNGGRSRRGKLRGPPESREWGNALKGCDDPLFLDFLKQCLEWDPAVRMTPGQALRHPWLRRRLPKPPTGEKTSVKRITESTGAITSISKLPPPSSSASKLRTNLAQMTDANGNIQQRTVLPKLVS
Method in brief: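 Single-concentration screen at 0.1 µM across a panel of 76 protein kinases. Each kinase was run at an ATP concentration approximating its ATP Km. Results are % mean residual activity versus control assays without compound (n = 3 ± SD).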

[13] = target: Casein kinase I isoform epsilon (Homo sapiens, UniProt P49674); test: Inhibition of recombinant CK1epsilon by Cherenkov counting in presence of 20 uM ATP
Chain of Casein kinase I isoform epsilon (P49674 whole entry, canonical isoform): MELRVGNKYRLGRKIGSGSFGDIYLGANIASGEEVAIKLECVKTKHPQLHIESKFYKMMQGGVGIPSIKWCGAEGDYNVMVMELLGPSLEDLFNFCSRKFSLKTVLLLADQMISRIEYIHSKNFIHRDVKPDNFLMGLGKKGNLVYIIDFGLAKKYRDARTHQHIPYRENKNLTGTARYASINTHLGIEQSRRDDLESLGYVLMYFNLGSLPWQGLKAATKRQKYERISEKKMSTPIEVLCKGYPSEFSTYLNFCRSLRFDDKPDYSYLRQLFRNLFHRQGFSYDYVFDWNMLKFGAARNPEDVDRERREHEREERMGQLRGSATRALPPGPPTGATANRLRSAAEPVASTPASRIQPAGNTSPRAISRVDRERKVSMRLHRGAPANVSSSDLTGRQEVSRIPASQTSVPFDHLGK

Chain of Ribosomal protein S6 kinase beta-1 (Homo sapiens) (P23443 whole entry, looked up): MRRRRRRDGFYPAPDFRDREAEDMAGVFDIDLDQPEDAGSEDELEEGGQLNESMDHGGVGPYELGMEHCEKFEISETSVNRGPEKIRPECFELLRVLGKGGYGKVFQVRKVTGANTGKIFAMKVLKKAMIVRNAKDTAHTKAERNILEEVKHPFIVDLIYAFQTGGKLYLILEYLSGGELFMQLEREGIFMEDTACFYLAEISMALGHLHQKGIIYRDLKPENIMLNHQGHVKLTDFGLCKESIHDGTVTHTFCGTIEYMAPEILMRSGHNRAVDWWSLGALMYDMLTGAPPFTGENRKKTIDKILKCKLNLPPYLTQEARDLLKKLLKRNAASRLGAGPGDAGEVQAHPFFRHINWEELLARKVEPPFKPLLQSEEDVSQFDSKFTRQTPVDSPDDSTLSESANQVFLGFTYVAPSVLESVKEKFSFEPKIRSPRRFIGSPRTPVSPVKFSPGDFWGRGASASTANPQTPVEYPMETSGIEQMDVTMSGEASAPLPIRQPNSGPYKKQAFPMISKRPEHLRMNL

Activity [1]	inhibition [2]	Activity [3]	Activity [4]	Activity [5]	Activity [6]	Activity [7]	Activity [8]	Activity [9]	Activity [10]	Activity [11]	Activity [12]	IC50 [13]	SMILES
98%	40%	100%	95%	94%	22%	95%	101%	113%	101%	80%			CC(C)c1noc(-c2ccc(F)cc2)c1-c1ccncc1
89%	90%	104%	100%	94%	101%	96%	82%	95%	110%	90%			CC(C)c1onc(-c2ccc(F)cc2)c1-c1ccncc1
											101%	447 nM	COc1ccc(/C=C/C(=O)Nc2cc(-c3[nH]c([S+](C)[O-])nc3-c3ccc(F)cc3)ccn2)c(OC)c1 (stereo unspecified)
											82%	73 nM	COc1ccc(/C=C/C(=O)Nc2cc(-c3[nH]c(SC)nc3-c3ccc(F)cc3)ccn2)c(OC)c1
